# Assays:
# [1] = target: Ribosomal protein S6 kinase alpha-4 (Homo sapiens) (UniProt O75676); experiment: Inhibition of human recombinant MSK2 at 500 nM in presence of ATP by radiometric assay relative to control
# [2] = target: Serine/threonine-protein kinase WNK3 (Homo sapiens) (UniProt Q9BYP7); experiment: Inhibition of human recombinant Wnk3 at 500 nM in presence of ATP by radiometric assay relative to control
# [3] = target: Mitogen-activated protein kinase 1 (Homo sapiens) (UniProt P28482); experiment: Inhibition of human recombinant Erk2 at 500 nM in presence of ATP by radiometric assay relative to control
# [4] = target: Transient receptor potential cation channel subfamily M member 7 (Homo sapiens) (UniProt Q96QT4); experiment: Inhibition of human recombinant ChaK1 at 500 nM related to control ULK1
# [5] = target: Mitogen-activated protein kinase kinase kinase 20 (Homo sapiens) (UniProt Q9NYL2); experiment: Inhibition of human recombinant ZAK at 500 nM related to control ULK1
# [6] = target: T1, Serine/threonine-protein kinase TBK1 (Homo sapiens) (UniProt Q9UHD2); experiment: Inhibition of human recombinant TBK1 at 15 nM related to control ULK1
# T1 sequence (whole entry): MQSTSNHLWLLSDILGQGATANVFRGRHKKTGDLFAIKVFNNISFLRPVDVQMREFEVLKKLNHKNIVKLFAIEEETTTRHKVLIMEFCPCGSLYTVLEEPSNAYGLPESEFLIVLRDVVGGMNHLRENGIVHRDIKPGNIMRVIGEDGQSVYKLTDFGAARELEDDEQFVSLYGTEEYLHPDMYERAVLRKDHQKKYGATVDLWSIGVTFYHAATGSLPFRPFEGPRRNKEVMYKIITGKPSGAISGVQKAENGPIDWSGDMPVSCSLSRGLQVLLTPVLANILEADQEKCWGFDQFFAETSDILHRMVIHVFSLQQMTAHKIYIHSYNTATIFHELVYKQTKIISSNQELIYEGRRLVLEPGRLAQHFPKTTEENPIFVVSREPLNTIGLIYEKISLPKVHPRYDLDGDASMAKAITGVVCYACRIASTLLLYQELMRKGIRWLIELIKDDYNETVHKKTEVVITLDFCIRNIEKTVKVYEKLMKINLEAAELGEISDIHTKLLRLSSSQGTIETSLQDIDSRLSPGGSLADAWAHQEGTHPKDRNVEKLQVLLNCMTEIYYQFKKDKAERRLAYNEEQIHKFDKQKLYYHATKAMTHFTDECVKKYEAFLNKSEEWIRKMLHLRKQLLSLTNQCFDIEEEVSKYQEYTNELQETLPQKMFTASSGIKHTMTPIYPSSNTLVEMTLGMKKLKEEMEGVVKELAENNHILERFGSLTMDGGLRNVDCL
# [7] = target: 5'-AMP-activated protein kinase catalytic subunit alpha-1 (Homo sapiens) (UniProt Q13131); experiment: Inhibition of human recombinant AMPKa1 at 15 nM in presence of ATP by radiometric assay relative to control
# Outline: (§1)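 Panel of 327 recombinant human kinases, each assayed in vitro by radiometric activity assay in duplicate at a single inhibitor concentration per compound, chosen with reference to its ULK1 inhibition. Activity remaining was expressed as percent of vehicle control, and percent inhibition was calculated as 100 minus percent activity remaining.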
# [8] = target: Ephrin type-A receptor 5 (Homo sapiens) (UniProt P54756); experiment: Inhibition of human recombinant EphA5 at 15 nM in presence of ATP by radiometric assay relative to control
# [9] = target: Activin receptor type-1-like (Homo sapiens) (UniProt P37023); experiment: Inhibition of human recombinant ALK1 at 15 nM related to control ULK1; outline: as §1
# [10] = target: Death-associated protein kinase 1 (Homo sapiens) (UniProt P53355); experiment: Inhibition of human recombinant DAPK1 at 15 nM related to control ULK1
# [11] = target: Calcium/calmodulin-dependent protein kinase kinase 1 (Homo sapiens) (UniProt Q8N5S9); experiment: Inhibition of human recombinant CaMKK1 at 40 nM related to control ULK1
# [12] = target: Mitogen-activated protein kinase 8 (Homo sapiens) (UniProt P45983); experiment: Inhibition of human recombinant JNK1 at 40 nM related to control ULK1
# [13] = target: T2, Homeodomain-interacting protein kinase 4 (Homo sapiens) (UniProt Q8NE63); experiment: Inhibition of human recombinant HIPK4 at 40 nM in presence of ATP by radiometric assay relative to control
# T2 sequence (whole entry): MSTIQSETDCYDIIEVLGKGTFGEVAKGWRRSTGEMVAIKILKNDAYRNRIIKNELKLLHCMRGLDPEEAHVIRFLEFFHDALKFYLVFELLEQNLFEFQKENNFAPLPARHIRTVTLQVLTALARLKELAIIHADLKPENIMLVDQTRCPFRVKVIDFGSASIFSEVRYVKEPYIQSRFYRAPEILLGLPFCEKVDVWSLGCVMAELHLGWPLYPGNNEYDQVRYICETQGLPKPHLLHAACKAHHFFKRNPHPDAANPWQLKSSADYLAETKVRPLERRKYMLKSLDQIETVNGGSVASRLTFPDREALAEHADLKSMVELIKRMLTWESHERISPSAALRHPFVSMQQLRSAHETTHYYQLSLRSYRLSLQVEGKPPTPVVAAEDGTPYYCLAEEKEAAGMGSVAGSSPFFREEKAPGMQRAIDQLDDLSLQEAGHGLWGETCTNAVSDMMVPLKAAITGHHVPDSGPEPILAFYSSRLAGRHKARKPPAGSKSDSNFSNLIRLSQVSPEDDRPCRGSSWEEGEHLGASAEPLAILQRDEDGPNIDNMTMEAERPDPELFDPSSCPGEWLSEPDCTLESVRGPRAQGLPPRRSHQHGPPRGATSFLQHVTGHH
# [14] = target: Tyrosine-protein kinase JAK2 (Homo sapiens) (UniProt O60674); experiment: Inhibition of human recombinant JAK2 at 40 nM in presence of ATP by radiometric assay relative to control
# Transient receptor potential cation channel subfamily M member 7 (Homo sapiens), sequence (Q96QT4 whole entry): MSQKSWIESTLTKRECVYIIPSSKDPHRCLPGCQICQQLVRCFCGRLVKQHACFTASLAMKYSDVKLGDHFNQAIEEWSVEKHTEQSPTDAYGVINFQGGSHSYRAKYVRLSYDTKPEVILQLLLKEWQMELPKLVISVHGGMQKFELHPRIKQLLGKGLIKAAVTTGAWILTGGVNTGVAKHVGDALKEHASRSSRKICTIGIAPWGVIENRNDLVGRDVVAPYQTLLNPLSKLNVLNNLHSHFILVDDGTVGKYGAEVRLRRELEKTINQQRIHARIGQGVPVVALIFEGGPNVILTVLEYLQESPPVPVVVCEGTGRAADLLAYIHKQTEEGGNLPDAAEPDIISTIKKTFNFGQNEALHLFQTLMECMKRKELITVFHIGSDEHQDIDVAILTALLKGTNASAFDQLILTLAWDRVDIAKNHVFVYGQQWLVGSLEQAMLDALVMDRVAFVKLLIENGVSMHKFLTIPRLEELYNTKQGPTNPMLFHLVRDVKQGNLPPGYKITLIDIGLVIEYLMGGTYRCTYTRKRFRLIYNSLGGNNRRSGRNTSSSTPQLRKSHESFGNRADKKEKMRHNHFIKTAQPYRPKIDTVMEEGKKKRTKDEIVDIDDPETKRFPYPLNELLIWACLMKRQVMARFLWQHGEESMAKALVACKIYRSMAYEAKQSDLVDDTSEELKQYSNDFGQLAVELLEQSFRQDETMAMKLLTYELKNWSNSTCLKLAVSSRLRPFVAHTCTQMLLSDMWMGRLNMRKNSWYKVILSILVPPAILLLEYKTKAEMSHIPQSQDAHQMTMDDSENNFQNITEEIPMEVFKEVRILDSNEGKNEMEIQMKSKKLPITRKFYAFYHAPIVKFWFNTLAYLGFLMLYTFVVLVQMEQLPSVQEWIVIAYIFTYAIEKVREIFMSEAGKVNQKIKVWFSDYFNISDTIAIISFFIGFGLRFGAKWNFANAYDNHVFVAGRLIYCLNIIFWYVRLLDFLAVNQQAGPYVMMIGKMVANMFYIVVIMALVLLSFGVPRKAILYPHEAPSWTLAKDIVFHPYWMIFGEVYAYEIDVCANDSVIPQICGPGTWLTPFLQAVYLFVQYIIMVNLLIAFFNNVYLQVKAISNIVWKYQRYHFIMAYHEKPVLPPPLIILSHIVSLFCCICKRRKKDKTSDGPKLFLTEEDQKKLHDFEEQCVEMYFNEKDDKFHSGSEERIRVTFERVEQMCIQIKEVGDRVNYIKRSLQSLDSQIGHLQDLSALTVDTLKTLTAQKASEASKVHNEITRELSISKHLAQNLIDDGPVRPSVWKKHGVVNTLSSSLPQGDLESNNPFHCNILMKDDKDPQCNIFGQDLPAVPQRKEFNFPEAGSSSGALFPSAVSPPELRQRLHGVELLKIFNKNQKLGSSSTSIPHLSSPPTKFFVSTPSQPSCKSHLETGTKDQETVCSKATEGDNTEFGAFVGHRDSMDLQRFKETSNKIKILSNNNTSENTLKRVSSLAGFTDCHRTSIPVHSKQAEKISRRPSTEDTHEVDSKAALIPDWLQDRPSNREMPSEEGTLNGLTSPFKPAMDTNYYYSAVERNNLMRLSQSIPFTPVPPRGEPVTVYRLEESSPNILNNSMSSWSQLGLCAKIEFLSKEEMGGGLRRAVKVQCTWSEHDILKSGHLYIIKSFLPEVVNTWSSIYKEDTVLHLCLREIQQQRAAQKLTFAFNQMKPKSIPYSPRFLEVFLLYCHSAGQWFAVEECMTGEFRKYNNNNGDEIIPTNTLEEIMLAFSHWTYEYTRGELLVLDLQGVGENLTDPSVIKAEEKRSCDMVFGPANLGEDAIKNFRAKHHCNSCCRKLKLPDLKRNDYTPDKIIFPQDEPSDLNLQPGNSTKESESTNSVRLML
# Mitogen-activated protein kinase 1 (Homo sapiens), sequence (P28482 whole entry): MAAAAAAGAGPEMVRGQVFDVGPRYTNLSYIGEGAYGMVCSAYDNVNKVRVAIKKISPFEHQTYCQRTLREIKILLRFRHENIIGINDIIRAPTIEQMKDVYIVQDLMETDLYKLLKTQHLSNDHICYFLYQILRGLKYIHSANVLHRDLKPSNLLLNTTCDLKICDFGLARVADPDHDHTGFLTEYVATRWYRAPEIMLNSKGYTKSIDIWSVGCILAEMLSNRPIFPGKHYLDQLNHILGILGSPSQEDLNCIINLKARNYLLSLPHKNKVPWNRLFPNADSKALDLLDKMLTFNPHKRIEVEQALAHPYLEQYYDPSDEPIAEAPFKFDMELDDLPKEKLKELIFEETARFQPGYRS
# Ribosomal protein S6 kinase alpha-4 (Homo sapiens), sequence (O75676 whole entry, looked up): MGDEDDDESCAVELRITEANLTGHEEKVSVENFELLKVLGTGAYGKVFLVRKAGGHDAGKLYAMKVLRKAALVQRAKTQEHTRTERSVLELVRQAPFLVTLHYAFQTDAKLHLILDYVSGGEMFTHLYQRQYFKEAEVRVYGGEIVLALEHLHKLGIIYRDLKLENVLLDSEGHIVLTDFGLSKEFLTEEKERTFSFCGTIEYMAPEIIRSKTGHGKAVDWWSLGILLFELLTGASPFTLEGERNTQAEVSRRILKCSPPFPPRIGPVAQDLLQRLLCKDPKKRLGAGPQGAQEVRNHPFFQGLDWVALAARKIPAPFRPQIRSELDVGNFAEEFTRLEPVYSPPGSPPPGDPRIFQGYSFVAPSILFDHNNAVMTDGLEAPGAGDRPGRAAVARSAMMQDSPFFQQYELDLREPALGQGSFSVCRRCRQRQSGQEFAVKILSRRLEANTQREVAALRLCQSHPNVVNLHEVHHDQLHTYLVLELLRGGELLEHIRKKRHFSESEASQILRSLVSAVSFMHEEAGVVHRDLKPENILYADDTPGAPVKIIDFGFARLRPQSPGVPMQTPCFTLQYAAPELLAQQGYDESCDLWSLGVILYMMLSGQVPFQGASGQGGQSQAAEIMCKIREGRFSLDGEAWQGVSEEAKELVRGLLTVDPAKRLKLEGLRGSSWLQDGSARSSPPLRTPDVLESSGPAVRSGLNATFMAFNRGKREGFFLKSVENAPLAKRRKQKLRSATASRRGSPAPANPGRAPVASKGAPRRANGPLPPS
# Death-associated protein kinase 1 (Homo sapiens), sequence (P53355 whole entry, looked up): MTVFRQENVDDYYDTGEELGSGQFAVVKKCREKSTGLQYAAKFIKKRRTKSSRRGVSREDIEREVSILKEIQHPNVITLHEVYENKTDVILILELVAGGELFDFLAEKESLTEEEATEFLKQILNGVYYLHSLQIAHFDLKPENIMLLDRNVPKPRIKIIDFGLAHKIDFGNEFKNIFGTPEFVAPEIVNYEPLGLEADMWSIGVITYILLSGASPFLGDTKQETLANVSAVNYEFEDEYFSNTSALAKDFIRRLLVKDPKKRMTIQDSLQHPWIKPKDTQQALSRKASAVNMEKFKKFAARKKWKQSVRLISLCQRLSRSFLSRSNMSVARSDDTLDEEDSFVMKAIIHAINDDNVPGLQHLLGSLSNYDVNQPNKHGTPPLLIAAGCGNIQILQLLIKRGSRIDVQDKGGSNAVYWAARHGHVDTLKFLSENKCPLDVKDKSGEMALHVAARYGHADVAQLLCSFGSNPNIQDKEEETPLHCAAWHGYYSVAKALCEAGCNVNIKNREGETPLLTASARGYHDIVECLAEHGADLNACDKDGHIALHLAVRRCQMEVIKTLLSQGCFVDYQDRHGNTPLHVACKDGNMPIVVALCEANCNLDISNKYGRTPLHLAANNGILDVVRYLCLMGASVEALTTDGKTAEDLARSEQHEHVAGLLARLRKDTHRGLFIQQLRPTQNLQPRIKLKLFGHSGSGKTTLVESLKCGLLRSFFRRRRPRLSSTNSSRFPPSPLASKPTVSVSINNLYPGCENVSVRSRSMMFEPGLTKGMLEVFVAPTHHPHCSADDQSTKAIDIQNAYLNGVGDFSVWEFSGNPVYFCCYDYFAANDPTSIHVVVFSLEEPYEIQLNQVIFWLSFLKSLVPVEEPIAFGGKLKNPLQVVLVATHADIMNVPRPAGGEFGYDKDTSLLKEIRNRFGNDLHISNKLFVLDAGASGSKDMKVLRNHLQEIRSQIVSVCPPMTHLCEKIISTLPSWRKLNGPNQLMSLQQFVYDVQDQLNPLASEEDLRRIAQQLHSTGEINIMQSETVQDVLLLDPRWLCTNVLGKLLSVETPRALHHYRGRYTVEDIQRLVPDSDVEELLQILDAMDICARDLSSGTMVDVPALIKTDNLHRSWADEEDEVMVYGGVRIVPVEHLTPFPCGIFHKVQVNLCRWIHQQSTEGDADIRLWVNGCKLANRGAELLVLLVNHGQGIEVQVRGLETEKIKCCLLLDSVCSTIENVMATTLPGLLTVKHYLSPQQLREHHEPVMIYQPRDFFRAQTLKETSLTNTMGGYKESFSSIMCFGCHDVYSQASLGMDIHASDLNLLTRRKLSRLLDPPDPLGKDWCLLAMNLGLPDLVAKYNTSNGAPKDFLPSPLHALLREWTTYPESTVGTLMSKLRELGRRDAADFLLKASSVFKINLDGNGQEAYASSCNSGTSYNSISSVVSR
# 5'-AMP-activated protein kinase catalytic subunit alpha-1 (Homo sapiens), sequence (Q13131 whole entry, looked up): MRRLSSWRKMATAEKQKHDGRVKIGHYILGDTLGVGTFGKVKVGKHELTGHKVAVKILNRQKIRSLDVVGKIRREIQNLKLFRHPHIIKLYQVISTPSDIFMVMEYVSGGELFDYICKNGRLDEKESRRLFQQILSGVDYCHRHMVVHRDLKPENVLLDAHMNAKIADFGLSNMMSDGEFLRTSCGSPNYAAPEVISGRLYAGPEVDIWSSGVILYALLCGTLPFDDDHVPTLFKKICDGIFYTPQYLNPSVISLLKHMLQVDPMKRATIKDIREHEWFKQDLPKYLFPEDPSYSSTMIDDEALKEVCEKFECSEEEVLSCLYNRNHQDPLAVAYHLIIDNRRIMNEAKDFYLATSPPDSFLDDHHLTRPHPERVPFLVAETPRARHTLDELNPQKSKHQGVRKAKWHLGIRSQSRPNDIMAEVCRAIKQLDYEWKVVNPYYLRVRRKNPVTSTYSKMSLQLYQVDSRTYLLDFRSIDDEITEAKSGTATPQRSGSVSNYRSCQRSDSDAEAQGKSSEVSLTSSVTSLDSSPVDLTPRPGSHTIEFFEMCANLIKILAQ
compound,measurement,setting,value
CNC(=O)c1ccccc1Oc1nc(Nc2cc(OC)c(OC)c(OC)c2)ncc1Br,inhibition,[1],0%
same,inhibition,[2],6%
same,inhibition,[3],0%
same,fold change (FC),[4],0
same,fold change (FC),[5],0.01
CC(C)[C@H](NC(=O)c1cc(-c2cnn3cc(-c4ccc(OCCN5CCCCC5)cc4)cnc23)cs1)C(F)(F)F,fold change (FC),[6],0.9
same,inhibition,[7],58%
same,inhibition,[8],0%
same,fold change (FC),[9],0.08
same,fold change (FC),[10],0.05
O=C(N[C@@H](C1CC1)C(F)(F)F)c1cc(-c2cnn3cc(-c4ccc(F)cc4)cnc23)cs1,fold change (FC),[11],0
same,fold change (FC),[12],0
same,inhibition,[13],0%
same,inhibition,[14],0%

# From ChEMBL document CHEMBL5653631, “A Potent and Selective ULK1 Inhibitor Suppresses Autophagy and Sensitizes Cancer Cells to Nutrient Stress” (iScience, 2018)
